Screens from PubChem.
M4 PAM = human M4 muscarinic receptor positive allosteric modulators, primary screen, CHO-K1 cells, Fluo-8 calcium fluorescence | CHO-K1 hM4/Gqi5, ACh EC20; 0% = ACh EC20, 100% = maximal ACh | activation, % at 3 µM | hit rate 0.4% among 360,000 | AID 624126, 2012;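 active means activation above its plate's cutoff, the mean activation of sample wells plus 3 SD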
Target sequence (P08173 whole entry, looked up): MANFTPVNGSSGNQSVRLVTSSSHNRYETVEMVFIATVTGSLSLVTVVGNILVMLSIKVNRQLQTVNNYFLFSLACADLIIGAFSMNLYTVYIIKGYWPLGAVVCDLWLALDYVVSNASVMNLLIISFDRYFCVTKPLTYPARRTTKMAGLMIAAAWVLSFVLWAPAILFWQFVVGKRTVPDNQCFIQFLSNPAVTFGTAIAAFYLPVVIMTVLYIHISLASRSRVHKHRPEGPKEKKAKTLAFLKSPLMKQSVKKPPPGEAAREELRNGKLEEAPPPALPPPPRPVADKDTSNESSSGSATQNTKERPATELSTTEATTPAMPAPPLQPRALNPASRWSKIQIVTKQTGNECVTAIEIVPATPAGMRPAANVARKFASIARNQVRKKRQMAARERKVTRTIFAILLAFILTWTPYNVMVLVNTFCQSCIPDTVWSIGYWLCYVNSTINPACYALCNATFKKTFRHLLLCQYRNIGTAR
CHRM5 agonist = human M5 muscarinic receptor agonists, primary screen, CHO-K1 cells, Fluo-8 calcium fluorescence. activation, % at 3 µM. AID 624037, 2012. Muscarinic acetylcholine receptor M5 (Homo sapiens), P08912. hit rate 0.19% among 360,000. CHO-K1 hM5 cells; 0% DMSO wells, 100% maximal acetylcholine response;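 active means activation above the run's mean over test compounds plus 3 SD, cut at about 23% in these data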;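 further: signal is peak over basal fluorescence ratio across the kinetic read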
CHRM5 antagonist = human M5 muscarinic receptor antagonists, primary screen, CHO cells, Fluo-8 calcium fluorescence. inhibition, % at 3 µM. CHO-hM5 cells, ACh EC80. hit rate 0.59% among 360,000. Muscarinic acetylcholine receptor M5 (Homo sapiens), P08912. AID 624040, 2012;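 active means inhibition above a per-plate cutoff, the mean of that plate's test compounds plus 3 SD, cut at about 27% in these data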;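 further: 0% = acetylcholine EC80 with DMSO and 100% = DMSO without agonist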
M4 ag = human M4 muscarinic receptor agonists, primary screen, CHO-K1 cells, Fluo-8 calcium fluorescence; CHO-K1 hM4/Gqi5; vehicle 0%, full acetylcholine response 100%; activation, % at 3 µM; hit rate 0.14% among 360,000; AID 624127, 2012;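 active means activation above the run mean over all test wells plus 3 SD, cut at about 32% in these data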;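 further: peak over basal fluorescence ratio per well then scaled between controls; 0% = DMSO wells and 100% = acetylcholine at EC100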
M5 PAM = human M5 muscarinic receptor positive allosteric modulators, primary screen, CHO-K1 cells, Fluo-8 calcium fluorescence; Muscarinic acetylcholine receptor M5 (Homo sapiens), P08912; CHO-K1 hM5, ACh EC20 PAM; 0% = ACh EC20, 100% = ACh EC100; activation, % at 3 µM; hit rate 0.3% among 360,000;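 active means activation above the run cutoff, the mean activation of all test compounds plus 3 SD, cut at about 18% in these data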
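system = human M5 receptor in CHO-K1 cells | compound = one concentration, 3 µM final (nominal) | schedule = Post-acetylcholine fluorescence recording 140 s | signal = Fluo-8 calcium dye fluorescence, kinetic read | benchmarks = low control EC20 acetylcholine (0%), high control EC100 acetylcholine (100%) | repeats = singlicate, one well per test compound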
M4 antag = human M4 muscarinic receptor antagonists, primary screen, CHO cells, Fluo-8 calcium fluorescence. CHO-hM4 cells, ACh EC80. hit rate 0.73% among 360,000. inhibition, % at 3 µM. Muscarinic acetylcholine receptor M4 (Homo sapiens), P08173;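 active means inhibition above its plate's cutoff, the mean inhibition of sample wells plus 3 SD, cut at about 27% in these data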;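 further: 0% = acetylcholine EC80 with DMSO and 100% = DMSO without agonist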
The depositor's hits bear a star. Shown are actives, neighbours in structure and some others; about 1.9% of the full set was active somewhere.

SMILES | M4 PAM | CHRM5 agonist | CHRM5 antagonist | M4 ag | M5 PAM | M4 antag
CCCS(=O)(=O)N1CCN(C(=O)c2ccco2)CC1 | 19.8* | -6.5 | -4.9 | 0.7 | 19.0* | -3.4
CC(C)NC(=O)Cc1ccc(Br)cc1 | 10.2 | -3.0 | 1.1 | 1.1 | -1.9 | -3.5
Cn1ccnc1SCC(=O)NC1CC1 | 48.5* | -4.3 | 17.0 | 4.9 | 2.3 | 2.6
Cc1nccc(-c2cccc(NC(=O)Nc3ccc(Cl)cc3)c2)n1 | -37.3 | 8.5 | 27.7* | 19.9 | -30.4 | 8.6
CN(Cc1ccccc1)C(=O)COC(=O)c1ccc(Cl)cc1N | -2.8 | 0.3 | 11.8 | 5.3 | -6.4 | -7.6
Cc1ccc(C(=O)COC(=O)CNC(=O)c2ccccc2)s1 | 22.2* | 6.1 | -0.6 | 1.4 | 6.7 | -6.4
Nc1[nH]n2c(=O)c3c(nc2c1N=Nc1ccc(Cl)cc1)CCCC3 | 9.4 | -1.0 | -0.3 | 0.1 | 1.4 | -7.9
CCOC(=O)N1CCN(CC(=O)N2c3ccccc3CC2C)CC1 (stereo not drawn) | -1.1 | 0.8 | 0.7 | 0.9 | 1.3 | 31.4*
O=C(c1ccc(-c2ccc(Cl)cc2Cl)o1)N1CCOCC1 | -10.7 | -0.6 | -12.6 | -0.7 | 9.7 | -6.6
CC(C)NC(=O)CN(Cc1ccc(F)cc1)C(=O)CCC(=O)Nc1ccccn1 | -3.4 | -1.6 | 2.6 | 0.8 | 2.5 | -9.3
COc1ccc(OC)c(-n2c(SCC(=O)NCc3ccco3)nnc2-c2c[nH]c3ccccc23)c1 | -12.0 | -0.9 | -3.9 | 0.4 | -4.8 | 40.5*
COC(=O)c1cc(CNC(=O)Cc2ccsc2)ccc1OC | -21.6 | -1.6 | 9.7 | -0.8 | -3.2 | 98.3*
Cc1ccc(S(=O)(=O)N2CCC(C(=O)N3CCCC3C(=O)N[C@@H](CC(C)C)C(=O)NCC(N)=O)CC2)cc1 (stereo partly drawn) | 7.5 | 2.8 | -6.0 | 0.6 | -1.5 | -18.9
COC(=O)CCCC(=O)N1CCC(CCC(=O)NCc2ccc(F)cc2)CC1 | -1.7 | 6.5 | -2.1 | 0.3 | 4.6 | -7.9
COc1ccc(S(=O)(=O)N(C)C)cc1NC(=O)CSc1nncs1 | -3.9 | 3.5 | -2.3 | 0.7 | 4.4 | -6.2
Cc1cc(Cl)ccc1OCC(=O)Nc1ccncc1 | -4.0 | 3.0 | 32.6* | 10.7 | -22.4 | 6.3
O=C(c1ccc2[nH]c(=O)c(=O)[nH]c2c1)N1CCc2ccccc21 | 4.8 | -0.5 | -1.6 | 1.0 | 3.0 | -10.0
CCOc1ccc(N2C(=O)CN(CC(=O)OC)C2=S)cc1 | -1.7 | -0.6 | -7.9 | 0.6 | 1.6 | -1.7
Cn1cc(CCC(=O)NC2CC(C)(C)Cc3c2cnn3-c2ccc(F)cc2)cn1 (stereo not drawn) | 11.9 | -3.9 | 25.8 | 0.0 | -6.5 | -5.7
CC1=CC(C)(C)N(C(=O)CNC2CCCCC2)c2cc(C)ccc21 | -25.0 | -13.4 | 40.5* | 0.6 | -32.6 | 47.1*
CCN(C[C@H]1N[C@@](C)(C(=O)OC)[C@H]2C(=O)N(Cc3ccccc3)C(=O)[C@@H]12)S(=O)(=O)c1ccccc1 | 2.9 | 0.2 | 5.1 | 0.4 | 1.7 | 5.1
CC(=O)c1ccc(NC(=S)NC(C)c2ccc(Cl)cc2Cl)cc1 (stereo not drawn) | -7.6 | 14.3 | 29.1* | 24.4 | -15.2 | 14.4
Cc1ccc(Cn2nnc(C(=O)Nc3cccc(C)c3C)c2N)cc1 | -20.2 | 37.8* | 13.5 | 53.4* | -4.4 | 20.7
COc1ccc(CCNC(=O)Cn2c(=O)n(-c3ccc(C)c(F)c3)c(=O)c3sccc32)cc1OC | 31.7* | -0.7 | -8.1 | -1.8 | 6.7 | 3.2
C[C@]12c3[nH]c4cc(-c5ccco5)ccc4c3CCN1C(=O)[C@@H](CC(=O)NCC13CC4CC(CC(C4)C1)C3)C[C@@H]2C(=O)N1CCOCC1 | 3.1 | 0.9 | 0.4 | 1.4 | 7.4 | -13.7
SMILES | M4 PAM | CHRM5 agonist | CHRM5 antagonist | M4 ag | M5 PAM | M4 antag
CCCCN(C)C(=O)Cn1cnc2sc(C)c(S(=O)(=O)N3CCN(c4ccccc4OC)CC3)c2c1=O | -4.0 | 1.7 | 7.7 | 2.9 | 0.2 | 5.9
COc1ccccc1-c1ccc(/C=C2/C=C(C)OC2=O)o1 | 6.1 | -1.6 | 1.0 | 1.8 | 1.6 | -10.3
CCN(CC)C(=O)c1cccc(-c2csc(C(O)c3cccc(Cl)c3)n2)c1 (stereo not drawn) | -8.9 | 5.8 | 8.7 | 18.7 | -13.5 | -0.4
CC(=O)c1ccc(N2CCC(c3cc(-c4ccc(Cl)cc4Cl)n[nH]3)CC2)c([N+](=O)[O-])c1 | -16.4 | -1.1 | 15.8 | 5.5 | -9.9 | 34.0*
CCCCC(CC)C(=O)NCCCN1CCN(CCCNC(=O)C(CC)CCCC)CC1 (stereo not drawn) | -9.3 | -8.0 | -4.2 | -0.7 | -1.3 | 33.6*
Clc1ccc(OCCn2ccnc2)c(Br)c1 | 0.3 | -11.5 | 8.0 | -0.3 | 27.0* | 1.0
Nc1cc(Cl)ccc1C(=O)OCC(=O)NCC1CCCO1 (stereo not drawn) | 10.7 | 1.1 | -3.1 | 0.7 | 1.9 | -3.5
CCC(C)[C@H]1CN=C(N)N1CCc1cc(C(F)(F)F)cc(C(F)(F)F)c1 (stereo partly drawn) | -7.9 | -10.5 | 29.3* | -0.1 | -41.8 | 9.8
COCCN1Cc2cccc(C(=O)Nc3cc(C)cc(C)c3)c2C1=O | -2.4 | -6.9 | -0.6 | 1.3 | -1.2 | -0.4
COC(=O)[C@H](CCSC)NC(=O)NCCC1=CCCCC1 | -0.3 | -0.5 | 35.0* | 1.2 | -20.7 | 9.3
COc1ccccc1C1NC(=O)NC(C)=C1C(=O)OC1CCC(C)CC1 (stereo not drawn) | 3.2 | -5.9 | 10.7 | -0.7 | -0.8 | -0.6
CC(C)C[C@H](NC(=O)c1nc[nH]c1C(=O)NCCCCCNC(=O)OC(C)(C)C)C(=O)OC(C)(C)C | -13.7 | -5.6 | -3.3 | 4.1 | -20.6 | 49.7*
CC1(C)CC2(OC2c2ccccc2[N+](=O)[O-])C(=O)c2ccccc21 (stereo not drawn) | -6.4 | -1.3 | 0.2 | 6.9 | -5.1 | -14.0
COC(=O)CCC(=O)Nc1ccc(S(=O)(=O)N2CCCCCC2)cc1 | 21.0 | -1.4 | -6.6 | 1.5 | 18.6* | -14.6
Nc1c(-c2ccccc2)cnn1-c1cccc([N+](=O)[O-])c1 | -4.2 | -8.1 | 7.2 | 2.2 | -17.4 | -4.5
c1ccc(OCc2noc(CN3CC[C@@H]4CCCC[C@H]4C3)n2)cc1 | 5.5 | 10.2 | 7.4 | 2.2 | 21.6* | -0.3
COc1ccc(S(=O)(=O)Nc2c(C(=O)O)[nH]c3ccc(OC)cc23)cc1 | 14.1 | -3.6 | 7.0 | 0.6 | 1.5 | 5.6
NS(=O)(=O)c1cc(Cl)c(NC(=O)COC(=O)c2ccccn2)c(Cl)c1 | 4.2 | 2.1 | 11.2 | 1.1 | 5.2 | -0.7
COc1cccc(CN2CCNC(=O)C2CC(=O)NCCCN2CCCC2=O)c1 (stereo not drawn) | 15.0* | -0.6 | -11.0 | 0.2 | 7.2 | -4.6
Cc1ccc(S(=O)(=O)/N=C2/NC(=O)/C(=C\c3cc(Br)cc(Br)c3O)S2)cc1 | -5.4 | 35.5* | 14.3 | 11.0 | -9.3 | 1.0
